Assay results reported in publication PMC10325562 (Circulation, 2023).
Entries after “also recorded” stand apart in the source; their conditions may differ. Like-named read-outs stand apart in the source and are kept apart here.

Key:
PCSK9 in human plasma = PCSK9 in human plasma (Homo sapiens, UniProt Q8NBP7); assay: In vitro titration of PCSK9 in human plasma; format: binding
Procedure, shortened: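 Pooled EDTA-anticoagulated plasma (human, n=20 donors; or cynomolgus monkey) spiked with test compound at 0, 0.3, 1, 3, 5, 10, 50, 100, 500 and 1000 nM, from 0.1 mM DMSO stocks. Incubated 30 min at 25°C. Target engagement measured on 50 μL aliquots by affinity capture, enzymatic digestion and LC-MS/MS.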

Solubility = format: physicochemical
[1] = Standard genotoxicity/mutagenicity assessments
rats = assay: Safety pharmacology and 1-month repeat-dose toxicity studies, rats; format: in vivo; details: safety pharmacology and 1-month repeat-dose toxicity
monkeys = assay: Safety pharmacology and 1-month repeat-dose toxicity studies, monkeys; format: in vivo; details: safety pharmacology and 1-month repeat-dose toxicity
[2] = Oral bioavailability in cynomolgus monkeys with permeation enhancer; format: in vivo; details: formulated with an established PE
[3] = Study-001 single oral dose plasma pharmacokinetics; format: in vivo, human; details: 200 mg single dose
[4] = Study-001 safety and tolerability; format: in vivo, human
Procedure, shortened: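 Single-center, randomized, double-blind, placebo-controlled, single-ascending oral dose study in healthy males aged 18–50. The test compound was given alone, with Labrasol or with sodium caprate. Dosing was fasted except one group after a high-fat breakfast. Escalations were ≥4 days apart, with ≥7-day washout per participant and safety review through ≥24 h. Monitoring covered AEs, physical exam, laboratory safety, 12-lead ECG and vital signs.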

[5] = Study-003 multiple oral dose plasma pharmacokinetics; format: in vivo, human; details: for Accumulation ratio (Day 14/Day 1) AUC0-24 / Accumulation ratio (Day 14/Day 1) C24 / Accumulation ratio (Day 14/Day 1) Cmax: (90% CI); for level at time molar at 24 h: both, plasma, po; for level at time molar at 24 h / AUC(0-t) / Cmax / Tmax / half-life: human; for AUC(0-t) / Cmax / Tmax / half-life: in vivo
[6] = Study-003 safety and tolerability; format: in vivo, human
[7] = Passive permeability in MDCKII cells; details: MDCK, pH 7.4
[8] = 10 mg once daily 30 min post-meal + 360 mg sodium caprate, n=6
[9] = 10 mg once daily fasted + 360 mg sodium caprate, n=8
[10] = 20 mg once daily fasted + 360 mg sodium caprate, n=9

PCSK9 in human plasma, sequence (Q8NBP7 153-692): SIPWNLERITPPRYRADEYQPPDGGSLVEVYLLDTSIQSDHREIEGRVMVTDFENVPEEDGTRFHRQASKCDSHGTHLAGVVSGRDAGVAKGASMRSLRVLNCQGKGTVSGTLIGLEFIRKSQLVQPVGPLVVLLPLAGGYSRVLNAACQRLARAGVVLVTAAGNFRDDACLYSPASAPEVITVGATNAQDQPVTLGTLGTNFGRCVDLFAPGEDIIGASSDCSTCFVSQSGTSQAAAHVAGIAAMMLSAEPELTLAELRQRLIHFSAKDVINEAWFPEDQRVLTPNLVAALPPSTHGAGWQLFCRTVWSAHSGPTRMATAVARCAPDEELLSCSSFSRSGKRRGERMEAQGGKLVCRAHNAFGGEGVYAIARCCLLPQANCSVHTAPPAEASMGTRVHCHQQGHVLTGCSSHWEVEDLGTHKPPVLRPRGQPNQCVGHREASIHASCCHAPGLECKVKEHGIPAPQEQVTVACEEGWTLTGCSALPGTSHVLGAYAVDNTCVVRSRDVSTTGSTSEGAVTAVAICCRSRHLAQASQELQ

## COc1ccc(C[C@@H]2NC(=O)[C@H]([C@@H](C)O)NC(=O)[C@@H]3[C@@H]4CCN3C(=O)[C@@H]3Cc5cn(c6ccc(F)cc56)CCCCCCN(Cc5ccc(cc5)CCNC(=O)[C@]5(C)CCCN5C2=O)C(=O)CCC(=O)N[C@@H](C)C(=O)N[C@H](CNC(=O)CCCCC[N+](C)(C)C)C(=O)N[C@@H](Cc2cccc(c2)CNC(=O)CO4)C(=O)N3)cc1 [MK-0616]
PCSK9 in human plasma
  IC50: 2.5 nM
Solubility
  solubility: 7.8 mg/mL
Solubility; pH 7
  solubility: > 7 mg/mL
[1]
  Genotoxicity / mutagenicity: not genotoxic or mutagenic
rats
  Tolerability: well tolerated
monkeys
  Tolerability: well tolerated
[2]
  Oral bioavailability: demonstrated oral bioavailability
[3]
  Fold lower Cmax in the absence of 1,800 mg Labrasol vs same dose in the PE: > 5 fold
[4]; Study-001
  Deaths or serious AEs: No deaths or serious AEs
[4]; Study-001, n=28 of n=51 administered MK-0616
  Participants with ≥1 AE: 54.9%
[4]; Study-001, single-dose oral administration
  Tolerability: generally well tolerated
[5]; [8]
  Accumulation ratio (Day 14/Day 1) AUC0-24: 1.90 (1.42, 2.55) h•nmol/L
  Accumulation ratio (Day 14/Day 1) C24: 2.01 (1.51, 2.67) nmol/L
  Accumulation ratio (Day 14/Day 1) Cmax: 1.60 (1.17, 2.21) nmol/L
[5]; [9]
  Accumulation ratio (Day 14/Day 1) AUC0-24: 1.46 (1.13, 1.88) h•nmol/L
  Accumulation ratio (Day 14/Day 1) C24: 1.32 (1.03, 1.70) nmol/L
  Accumulation ratio (Day 14/Day 1) Cmax: 1.51 (1.15, 1.99) nmol/L
[5]; 10 mg vs same dose fasting
  Delay of Day 14 Tmax by low-fat breakfast 30 minutes prior to dose: approximately 6 hours
[5]; [10]
  Accumulation ratio (Day 14/Day 1) AUC0-24: 1.97 (1.54, 2.54) h•nmol/L
  Accumulation ratio (Day 14/Day 1) C24: 1.81 (1.42, 2.31) nmol/L
  Accumulation ratio (Day 14/Day 1) Cmax: 2.04 (1.56, 2.68) nmol/L
[5]; all doses evaluated in Study-003
  Plasma accumulation: approximately 2 fold
[5]; 20 mg once daily, C24, Day 14, 20 mg once daily fasted + 360 mg sodium caprate, n=9, footnote: median (min, max)
  level at time molar at 24 h: 11.1 nM
[5]; 20 mg, C24, Day 1, 20 mg once daily fasted + 360 mg sodium caprate, n=9, geometric mean (95% CI)
  level at time molar at 24 h: 6.13 nM
[5]; AUC0-24, Day 1, 20 mg once daily fasted + 360 mg sodium caprate, statin-treated, n=9, geometric mean (95% CI)
  AUC(0-t): 142 nM·h
[5]; AUC0-24, Day 14, 20 mg once daily fasted + 360 mg sodium caprate, n=9, geometric mean (95% CI)
  AUC(0-t): 280 nM·h
[5]; Day 1, 20 mg once daily fasted + 360 mg sodium caprate, n=9, geometric mean (95% CI)
  Cmax: 7.87 nM
[5]; Day 14, 20 mg once daily fasted + 360 mg sodium caprate, n=9, geometric mean (95% CI)
  Cmax: 16.1 nM
[5]; Day 14, all fasted doses
  Tmax: < 2 h
[5]; Day 14, 20 mg once daily fasted + 360 mg sodium caprate, n=9, median (min, max)
  Tmax: 1.8 h
[5]; t1/2, Day 14, 20 mg once daily fasted + 360 mg sodium caprate, n=9, geometric mean (% geometric CV)
  half-life: 244 h
[5]; t1/2, range, Day 14, across dose regimens
  half-life: 178 to 244 h
[5]; once daily dosing, all dosing regimens
  Time to steady state: by the end of the first week; also recorded: after 1 week
[6]; Study-003
  Deaths or serious AEs: No deaths or serious AEs
[6]; Study-003, 14 days of daily oral dosing
  Tolerability: generally well tolerated
[6]; Study-003, n=1
  Drug-related AE: dizziness: 3.2%
  Drug-related AE: dry mouth: 3.2%
  Drug-related AE: dyspepsia: 3.2%
  Drug-related AE: flushing: 3.2%
  Drug-related AE: hunger: 3.2%
  Drug-related AE: insomnia: 3.2%
[6]; Study-003, n=2
  Drug-related AE: gastroesophageal reflux disease: 6.5%
[6]; Study-003, n=7 of 31
  Participants with 1 or more drug-related AEs: 22.6%
[6]; Study-003, n=21 of n=31 administered MK-0616
  Participants with 1 or more AEs: 67.7%
[7]
  Papp: 7.1 nm/s
